Tested on: U2OS
Experiment: Multiplex assay against U2OS
Type: toxicity, cell-based
Details: human
Summary of the method: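 Per cents of healthy-nucleus cells form the tubulin, mitochondrial-mass and membrane-permeability phenotype values. Live cells were stained at seeding with Hoechst33342, BioTracker Green Microtubule Cytoskeleton Dye, MitoTracker Red and Annexin V Alexa Fluor 680. After compound addition they were imaged on a CQ1 microscope at 37°C and 5% CO2, and CellPathfinder machine-learning gating split them into Hoechst high-intensity objects or normal cells, normal cells into healthy, pyknosed or fragmented nuclei, and pyknosed cells into mitotic or apoptotic.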

[1] = 12 h, 1 µM, compound concentration 1 uM, replicate 1
[2] = 12 h, 1 µM, compound concentration 1 uM, replicate 2
[3] = 12 h, 10 µM, compound concentration 10 uM, replicate 1
[4] = 12 h, 10 µM, compound concentration 10 uM, replicate 2
[5] = 24 h, 1 µM, compound concentration 1 uM, replicate 1
[6] = 24 h, 1 µM, compound concentration 1 uM, replicate 2
[7] = 24 h, 10 µM, compound concentration 10 uM, replicate 1
[8] = 24 h, 10 µM, compound concentration 10 uM, replicate 2
[9] = 48 h, 1 µM, compound concentration 1 uM, replicate 1
[10] = 48 h, 1 µM, compound concentration 1 uM, replicate 2
[11] = 48 h, 10 µM, compound concentration 10 uM, replicate 1
[12] = 48 h, 10 µM, compound concentration 10 uM, replicate 2

CC(C)C[C@H](CO)Nc1nc(S[C@@H](C)c2ccccc2)nc2nc(N)sc12 [AZD-8797]
Population Apoptotic (%) [1]: 83%
Population Fragmented Nuclei (%) [1]: 20%
Population Healthy Nuclei (%) [1]: 65%
Population Hoechst High Intensity Objects (%) [1]: 3%
Population Membrane Permeable-Phenotype (%) [1]: 5%
Population Mitochondria Different-Phenotype (%) [1]: 1%
Population Mitotic Cells (%) [1]: 16%
Population Normal (%) [1]: 96%
Population Pyknosed Nuclei (%) [1]: 14%
Population Tubulin-Different-Phenotype (%) [1]: 2%
Total Cell Count [1]: 177
Population Apoptotic (%) [2]: 100%
Population Fragmented Nuclei (%) [2]: 12%
Population Healthy Nuclei (%) [2]: 82%
Population Hoechst High Intensity Objects (%) [2]: 0%
Population Mitochondria Different-Phenotype (%) [2]: 5%
Population Mitotic Cells (%) [2]: 0%
Population Normal (%) [2]: 100%
Population Pyknosed Nuclei (%) [2]: 5%
Population Tubulin-Different-Phenotype (%) [2]: 3%
Total Cell Count [2]: 95
Population Apoptotic (%) [3]: 63%
Population Fragmented Nuclei (%) [3]: 21%
Population Healthy Nuclei (%) [3]: 56%
Population Hoechst High Intensity Objects (%) [3]: 4%
Population Membrane Permeable-Phenotype (%) [3]: 30%
Population Mitochondria Different-Phenotype (%) [3]: 12%
Population Mitotic Cells (%) [3]: 36%
Population Normal (%) [3]: 95%
Population Pyknosed Nuclei (%) [3]: 22%
Population Tubulin-Different-Phenotype (%) [3]: 20%
Total Cell Count [3]: 222
Population Apoptotic (%) [4]: 78%
Population Fragmented Nuclei (%) [4]: 9%
Population Healthy Nuclei (%) [4]: 79%
Population Hoechst High Intensity Objects (%) [4]: 2%
Population Membrane Permeable-Phenotype (%) [4]: 10%
Population Mitochondria Different-Phenotype (%) [4]: 16%
Population Mitotic Cells (%) [4]: 21%
Population Normal (%) [4]: 97%
Population Pyknosed Nuclei (%) [4]: 10%
Population Tubulin-Different-Phenotype (%) [4]: 6%
Total Cell Count [4]: 135
Population Apoptotic (%) [5]: 81%
Population Fragmented Nuclei (%) [5]: 20%
Population Healthy Nuclei (%) [5]: 68%
Population Hoechst High Intensity Objects (%) [5]: 1%
Population Membrane Permeable-Phenotype (%) [5]: 2%
Population Mitochondria Different-Phenotype (%) [5]: 0%
Population Mitotic Cells (%) [5]: 18%
Population Normal (%) [5]: 98%
Population Pyknosed Nuclei (%) [5]: 10%
Population Tubulin-Different-Phenotype (%) [5]: 2%
Total Cell Count [5]: 219
Population Apoptotic (%) [6]: 83%
Population Fragmented Nuclei (%) [6]: 17%
Population Healthy Nuclei (%) [6]: 77%
Population Hoechst High Intensity Objects (%) [6]: 0%
Population Membrane Permeable-Phenotype (%) [6]: 4%
Population Mitochondria Different-Phenotype (%) [6]: 2%
Population Mitotic Cells (%) [6]: 16%
Population Normal (%) [6]: 100%
Population Pyknosed Nuclei (%) [6]: 4%
Population Tubulin-Different-Phenotype (%) [6]: 3%
Total Cell Count [6]: 121
Population Apoptotic (%) [7]: 76%
Population Fragmented Nuclei (%) [7]: 20%
Population Healthy Nuclei (%) [7]: 58%
Population Hoechst High Intensity Objects (%) [7]: 3%
Population Membrane Permeable-Phenotype (%) [7]: 22%
Population Mitochondria Different-Phenotype (%) [7]: 12%
Population Mitotic Cells (%) [7]: 24%
Population Normal (%) [7]: 96%
Population Pyknosed Nuclei (%) [7]: 21%
Population Tubulin-Different-Phenotype (%) [7]: 13%
Total Cell Count [7]: 245
Population Apoptotic (%) [8]: 100%
Population Fragmented Nuclei (%) [8]: 7%
Population Healthy Nuclei (%) [8]: 86%
Population Hoechst High Intensity Objects (%) [8]: 1%
Population Membrane Permeable-Phenotype (%) [8]: 9%
Population Mitotic Cells (%) [8]: 0%
Population Normal (%) [8]: 98%
Population Pyknosed Nuclei (%) [8]: 6%
Population Tubulin-Different-Phenotype (%) [8]: 6%
Total Cell Count [8]: 156
Population Apoptotic (%) [9]: 94%
Population Fragmented Nuclei (%) [9]: 18%
Population Healthy Nuclei (%) [9]: 69%
Population Hoechst High Intensity Objects (%) [9]: 2%
Population Membrane Permeable-Phenotype (%) [9]: 6%
Population Mitochondria Different-Phenotype (%) [9]: 0%
Population Mitotic Cells (%) [9]: 5%
Population Normal (%) [9]: 97%
Population Pyknosed Nuclei (%) [9]: 11%
Population Tubulin-Different-Phenotype (%) [9]: 2%
Total Cell Count [9]: 352
Population Apoptotic (%) [10]: 100%
Population Fragmented Nuclei (%) [10]: 15%
Population Healthy Nuclei (%) [10]: 77%
Population Membrane Permeable-Phenotype (%) [10]: 2%
Population Mitochondria Different-Phenotype (%) [10]: 2%
Population Mitotic Cells (%) [10]: 0%
Population Pyknosed Nuclei (%) [10]: 6%
Total Cell Count [10]: 181
Population Apoptotic (%) [11]: 90%
Population Fragmented Nuclei (%) [11]: 26%
Population Healthy Nuclei (%) [11]: 54%
Population Hoechst High Intensity Objects (%) [11]: 4%
Population Membrane Permeable-Phenotype (%) [11]: 20%
Population Mitochondria Different-Phenotype (%) [11]: 10%
Population Mitotic Cells (%) [11]: 9%
Population Normal (%) [11]: 95%
Population Pyknosed Nuclei (%) [11]: 19%
Population Tubulin-Different-Phenotype (%) [11]: 14%
Total Cell Count [11]: 296
Population Apoptotic (%) [12]: 96%
Population Fragmented Nuclei (%) [12]: 12%
Population Healthy Nuclei (%) [12]: 74%
Population Hoechst High Intensity Objects (%) [12]: 3%
Population Membrane Permeable-Phenotype (%) [12]: 11%
Population Mitochondria Different-Phenotype (%) [12]: 5%
Population Mitotic Cells (%) [12]: 3%
Population Normal (%) [12]: 96%
Population Pyknosed Nuclei (%) [12]: 12%
Population Tubulin-Different-Phenotype (%) [12]: 4%
Total Cell Count [12]: 218

Source: ChEMBL document CHEMBL5058577, “EUbOPEN Chemogenomics Library 2 (Multiplex)” (2022)
